Source: PubChem (The Scripps Research Institute Molecular Screening Center)
This is a sample that favours compounds with a hit; in the whole collection about 2.6% have one here.
mABHD4 FP = ABHD4 inhibitors, primary screen, biochemical, fluorescence polarization, mouse; (Lyso)-N-acylphosphatidylethanolamine lipase (Mus musculus), Q8VD66; purified mABHD4, FP-Rh probe fluorescence polarization; inhibition, % at 8.92 µM; 370,000 compounds, 0.54% hits; AID 720543, 2013;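 active = inhibition exceeding the mean over every tested compound plus 3 SD, cut at about 30% in these data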
Target sequence (Q8VD66 whole entry, looked up): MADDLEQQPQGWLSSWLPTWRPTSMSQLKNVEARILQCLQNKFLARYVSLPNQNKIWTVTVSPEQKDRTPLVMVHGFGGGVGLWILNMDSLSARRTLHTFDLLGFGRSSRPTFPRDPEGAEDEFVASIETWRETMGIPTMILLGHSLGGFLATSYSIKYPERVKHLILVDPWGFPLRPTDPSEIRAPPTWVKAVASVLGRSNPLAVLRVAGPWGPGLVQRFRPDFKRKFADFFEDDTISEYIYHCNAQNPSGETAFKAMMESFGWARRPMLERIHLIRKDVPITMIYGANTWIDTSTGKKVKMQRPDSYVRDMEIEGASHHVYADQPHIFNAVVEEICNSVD
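Test system: mABHD4 protein; Read-out basis: % inhibition; Incubation: 45 min + 60 min at 25 °C; Repeats: single replicate; Technique: fluorescence polarization with parallel and perpendicular emission, 525/598 nm; Compound: 8.92 µM, single dose; Benchmarks: full inhibition S159A mutant plus DMSO, zero as sample-well median.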
TCR-CD3 inh = inhibitors of human TCR-CD3 interaction, primary screen, biochemical, fluorescence, TAMRA-labeled TCR probe. 360,000 compounds, 0.37% hits. inhibition, % at 9.4 µM. T-cell receptor (TCR); in the data active = inhibition above about 19%;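 also: recombinant mutant TCR 2C K166C tagged with TAMRA read by polarization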
PRMT1 inh = PRMT1 methyltransferase inhibitors, primary screen, biochemical, fluorescence polarization | Protein arginine N-methyltransferase 1 (Homo sapiens), Q99873 | recombinant PRMT1, activity-based probe fluorescence polarization | inhibition, % at 2.79 µM | 370,000 compounds, 1.3% hits | AID 652257, 2013;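 active = inhibition above about 21% made by adding two undisclosed values, limit read from the data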
HTRA1 inhibitor = HTRA1 serine protease inhibitors, primary screen, biochemical, fluorescence polarization, HTS. recombinant HTRA1, FP-rhodamine activity-based probe. inhibition, % at 5.96 µM. 340,000 compounds, 0.5% hits. AID 504803, 2011; in the data active = inhibition above about 36%
SIAE primary = human SIAE inhibitors, primary screen, biochemical, fluorescence polarization, FP-Rh probe, 1536-well HTS | Sialate O-acetylesterase (Homo sapiens), Q9HAT2 | AID 1053197, 2014 | 370,000 compounds, 0.69% hits | SIAE FP-Rh probe binding | inhibition, % at 9.66 µM;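 active = inhibition above a cutoff: mean of compounds within the control limits plus 3 SD of those, cut at about 17% in these data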
PRMT1 confirm = PRMT1 methyltransferase inhibitors, confirmation, biochemical, fluorescence polarization, triplicate; shares compounds with PRMT1 inh; recombinant His-PRMT1, activity-based probe fluorescence polarization; inhibition, % at 2.79 µM; 3,300 compounds, 42% hits; AID 687036, 2013;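 active = mean inhibition across replicates above the hit cutoff derived for the earlier primary screen, cut at about 22% in these data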
A number is an active result; – = inactive; · = not tested or not shown.

SMILES | mABHD4 FP | TCR-CD3 inh | PRMT1 inh | HTRA1 inhibitor | SIAE primary | PRMT1 confirm
C[C@@H]1CN(S(=O)(=O)C(C)(C)C)[C@@H](CCO)/C1=C\CCO | – | – | – | · | – | ·
Oc1ccc(CNc2cccc(F)c2)c2cccnc12 | – | · | 63 | · | – | 48
O=c1[nH]c(-c2ccc(Cl)cc2)cs1 | – | – | – | – | – | ·
Cc1cc(/C=C2\SC(=S)NC2=O)c(C)n1-c1ccccc1 | – | – | – | · | – | ·
CC(CSc1n[nH]c(=S)s1)c1ccccc1 (stereo unspecified) | – | – | 40.7 | – | – | 73.8
COC(=O)Nc1ccc(SCC(=O)c2ccc(Cl)cc2)cc1 | – | – | 68.9 | – | – | 55.0
C=CCOc1ccc(Br)cc1/C=C1/SC(=Nc2ccc(C(=O)O)cc2)NC1=O | – | – | – | – | – | ·
COc1ccc(CNC(=O)CSc2nccn(-c3ccc(F)c(F)c3)c2=O)cc1 | – | – | 33 | – | – | 27
CSc1cccc(NC(=S)N(CCN(C)C)C(C)c2ccccn2)c1 (stereo unspecified) | – | – | – | – | – | ·
COc1ccc(C(=O)Nc2ccccc2C(=O)NCCN2CCOCC2)cc1OC | – | – | 25.5 | – | – | –
O=C(Cc1ccccc1)N/N=C/c1ccc(-c2ccc([N+](=O)[O-])cc2)o1 | – | – | – | – | – | ·
COc1ccc(C(=O)CCN2CCN(c3ccccc3OC)CC2)cc1 | – | – | – | – | – | ·
COc1ccc(CCNC(=O)CCc2cc(OC)c(OC)c(OC)c2)cc1 | – | – | – | – | – | ·
COc1ccc(N(C)S(=O)(=O)c2cccc(C(=O)OC(C(=O)Nc3cc(C)cc(C)c3)c3ccccc3)c2)cc1 (stereo unspecified) | – | – | – | – | – | ·
O=c1c2ccccc2sn1-c1ccc(Cl)cc1Cl | – | – | 74 | – | – | 94
COc1ccc(C2(c3ccc(OC)cc3)NC(=O)N(CC(=O)NCC(C)c3ccccc3)C2=O)cc1 (stereo unspecified) | – | – | – | – | – | ·
Cc1cc(C)c2[nH]c(=O)c(CN(Cc3cccs3)C(=S)NCc3ccco3)cc2c1 | – | – | 34.6 | – | – | –
CC(=O)N(c1ccc2oc(=O)sc2c1)S(=O)(=O)c1ccc(C(=O)O)cc1 | – | – | 91.4 | – | – | 79.6
Cn1c(SCC(=O)N/N=C/C=C\c2ccco2)nc2ccccc21 | – | – | – | – | – | ·
O=C(O)CSC1CC(=O)N(c2cccc(Cl)c2)C1=O (stereo unspecified) | – | – | – | – | – | ·
Cc1cccc(CSc2nc3nc(C)cc(C)n3n2)c1 | – | – | – | – | – | ·
O=C(COC(=O)/C=C/c1cccs1)Nc1nc(-c2ccccc2)cs1 | – | – | – | – | – | ·
O=C(C(=O)N1CCN(C(=O)C2CCCC2)CC1)c1cccc(C(F)(F)F)c1 | – | – | – | · | – | ·
Cc1cc(C)cc(N(CCC#N)C(=O)CSc2ncnc3sccc23)c1 | – | – | – | – | – | ·
O=C(O)C1C2C=CC(O2)C1C(=O)Nc1ccccc1C(F)(F)F (stereo unspecified) | – | – | 85 | – | – | 24
SMILES | mABHD4 FP | TCR-CD3 inh | PRMT1 inh | HTRA1 inhibitor | SIAE primary | PRMT1 confirm
COc1ccc(N2CCN(c3ccc(S(=O)(=O)N(C(C)C)C(C)C)cn3)CC2)cc1 | – | – | – | – | – | ·
O=C1NC(=S)S/C1=C\c1cc(Cl)cc(Cl)c1O | – | – | 32 | – | – | 34
CC(C)Cn1c(N)c(C(=O)CSc2ncccn2)c(=O)n(C)c1=O | – | – | 58.1 | – | – | –
Nc1n[nH]c(=S)n1/N=C1/C(=O)Nc2ccccc21 | – | – | 42.8 | – | – | 39.7
CC(=O)c1ccc(NS(=O)(=O)c2ccc3c(c2)CCC(=O)N3)cc1 | – | – | – | – | – | ·
O=C1CN(/N=C/c2ccc([N+](=O)[O-])o2)C(=O)N1 | – | – | 29.6 | · | – | –
O=[n+]1c2c(n([O-])c3ccccc31)CCCC2 | – | – | 76 | – | – | –
O=C(CSc1nnc(-c2cc3ccccc3cc2O)n1Cc1ccco1)N1CCc2ccccc2C1 | – | – | 32 | – | – | –
Cc1ccc(-c2nn(-c3ccccc3)cc2CN(Cc2ccccc2)C(=O)c2ccco2)o1 | – | – | 39.1 | – | – | –
Cc1nnc(SCC2=C(C(=O)O)N3C(=O)C(NC(=O)c4cccc(F)c4F)C3SC2)s1 (stereo unspecified) | – | – | 59.2 | – | – | 29.2
COc1cc(Cl)c(C)cc1NC(=O)COC(=O)CCc1nc2ccccc2c(=O)[nH]1 | – | – | – | – | – | ·
S=c1[nH]nc(-c2ccco2)n1/N=C/c1cccs1 | – | – | – | – | – | ·
NNc1nc2ccccc2nc1C(F)(F)F | – | – | – | – | – | ·
CCC1CCC(C(=O)NNC(=O)c2cc(-c3ccco3)[nH]n2)CC1 (stereo unspecified) | – | – | 83.0 | – | – | –
O=C1C(=Cc2cccc(O)c2O)SC(=S)N1CCCN1CCOCC1 | – | – | 82 | – | – | 83
Cn1nnnc1SCC1=C(C(=O)O)N2C(=O)[C@@H](NC(=O)[C@H](O)c3ccccc3)[C@H]2SC1 | · | · | · | – | · | ·
N#Cc1cc2c(=O)n3ccccc3nc2n(Cc2ccco2)c1=NC(=O)c1ccco1 | – | – | 31.9 | – | – | –
Fc1ccccc1-n1c(-c2ccc3ccccc3n2)n[nH]c1=S | – | – | – | – | – | ·
O=C(O)C1CC(c2ccccc2)=Nc2ccccc2S1 (stereo unspecified) | – | – | – | – | – | ·
S=c1[nH]nc(-c2n[nH]c3c2CCC3)n1N=Cc1ccc(OCc2ccccc2)cc1 | – | · | – | · | – | ·
COc1ccc(OC)c(NC(=O)O[C@@H]2CC[C@@]34CCCN3C(=O)CCC[C@H]4C2)c1 | – | · | – | · | – | ·
COCc1cccc(-c2csc(C(O)c3ccc(F)c(F)c3)n2)c1 (stereo unspecified) | – | – | 52 | · | – | –
CCC(C)(C)C1CCC2(CC1)NC(=O)N(CC(=O)N(C)CCOc1ccc(Cl)cc1)C2=O (stereo unspecified) | – | – | – | – | – | ·
O=C(NCc1ccccc1)C(c1cccs1)N(C(=O)c1csnn1)C1CC1 (stereo unspecified) | – | – | – | – | – | ·
COCC1=C(C(=O)OC(C)OC(=O)OC(C)C)N2C(=O)[C@@H](NC(=O)/C(=N\OC)c3csc(N)n3)[C@H]2SC1 (stereo partly specified) | – | – | – | – | – | ·
